Assay type in all cases: functional
For experiment [1], the species on record is Rattus norvegicus. The experiment in a line: Ability of compound at 1 uM to potentiate GABA-mediated currents in cultured postnatal rat hippocampal neurons using whole-cell patch clamp method. In short, it runs like this: (§1)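 Cultured postnatal rat hippocampal neurons (pups 1-2 days old, 3-10 days in vitro) were whole-cell voltage-clamped at -60 mV and room temperature (~22 °C), with a CsCl/HEPES/EGTA pipette solution at pH 7.3. Compound plus 1 μM GABA was pressure-ejected for 200 ms, with DMSO <0.2% final. Peak current was normalized to 1 μM GABA alone on the same cell (100% = no change). N = cells.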
A general note: In patch-clamp work, channel activity is measured electrically.

For experiment [2], the species on record is Rattus norvegicus. The experiment in a line: Ability of compound at 1 uM for current activation in the absence of GABA in cultured postnatal rat hippocampal neurons using whole-cell patch clamp method.
The species named for experiment [3] is Rattus norvegicus. Nature of the experiment: Ability of compound at 10 uM for current activation in the absence of GABA in cultured postnatal rat hippocampal neurons using whole-cell patch clamp method. In short, it runs like this: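 Whole-cell voltage clamp at -60 mV, room temperature (~22 °C), on hippocampal neurons cultured 3-10 days from 1-2 day old albino rat pups. Pipette solution is CsCl-based, pH 7.3. Compound is applied at 10 µM in the absence of GABA (DMSO stock, final DMSO <0.2%) by 200 ms pressure ejection. Peak gated current is compared with the same cell's 1 µM GABA response. N = cells.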

For experiment [4], the species on record is Rattus norvegicus. The experiment in a line: Ability of compound at 10 uM for current activation in the absence of GABA in cultured postnatal rat hippocampal neurons using whole-cell patch clamp method; NR=No response. In short, it runs like this: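 Whole-cell voltage clamp at -60 mV and ~22 °C in rat hippocampal cultures (postnatal pups, 3-10 days in vitro), with a CsCl-based pipette solution at pH 7.3. Compound alone, without GABA, was pressure-ejected for 200 ms (DMSO <0.2% final). The peak directly gated current was compared with the same cell's response to 1 μM GABA alone. N = cells.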

Experiment [5] is filed under the species Rattus norvegicus. Nature of the experiment: Ability of compound at 1 uM to potentiate GABA-mediated currents in cultured postnatal rat hippocampal neurons using whole-cell patch clamp method; NR=No response. In short, it runs like this: as §1
The species entered for experiment [6] is Rattus norvegicus. Nature of the experiment: Ability of compound at 10 uM to potentiate GABA-mediated currents in cultured postnatal rat hippocampal neurons using whole-cell patch clamp method. In short, it runs like this: as §1
The species named for experiment [7] is Rattus norvegicus. Nature of the experiment: Effective concentration against current mediated by 1 uM GABA in cultured rat hippocampal neurons.
The species named for experiment [8] is Rattus norvegicus. The experiment in a line: Ability of compound at 1 uM for current activation in the absence of GABA in cultured postnatal rat hippocampal neurons using whole-cell patch clamp method; NR=No response.

Activity calls are given as the source filed them. The rule behind the calls is not given here.

A word on the EC50: it is the midpoint of the concentration-response curve. Read a low EC50 as a more potent agent.

As to `C[C@]12CC[C@@H](O)C[C@@H]1CC[C@@H]1[C@@H]2CC[C@]2(C)[C@@H](C#N)CC[C@@H]12`, in the experiment filed under Rattus norvegicus [1], the Response worked out at 443%. In addition, the Gated current in the experiment listed under Rattus norvegicus [2] amounted to 22%; in the experiment listed under Rattus norvegicus [3], 49%.

For the molecule `C[C@]12CC[C@@H](O)C[C@@H]1CC[C@@H]1[C@@H]2CC[C@]2(C)[C@H](C#N)CC[C@@H]12`, in the experiment filed under Rattus norvegicus [4], the Gated current entry is “inactive”. For the same molecule, the Response result in the experiment filed under Rattus norvegicus [5] is “inactive”.

As to `C[C@]12CCC3C[C@H](CCO)CCC3C1CC[C@@H]2C#N` (some centres not stated), in the experiment listed under Rattus norvegicus [1], the Response was found to be 255%. Further, the Gated current entry in the experiment listed under Rattus norvegicus [4] was “inactive”.

On to `C[C@@H]1C2CC[C@@]3(C)C(CC[C@H]3C#N)C2CC[C@H]1CCO` (some centres not stated), for which, in the experiment listed under Rattus norvegicus [4], the Gated current result was “inactive”. Further, in the experiment listed under Rattus norvegicus [5], the Response result was “inactive”.

For the molecule `C[C@@H]1C2CC[C@@]3(C)C(CC[C@@H]3C#N)C2CC[C@H]1CCO` (some centres not stated), in the experiment listed under Rattus norvegicus [6], the Response is recorded as 244%. Further, the Gated current entry in the experiment listed under Rattus norvegicus [4] was “inactive”. For the same molecule, in the experiment listed under Rattus norvegicus [5], the Response entry is “inactive”.

`C[C@]12CC[C@H]3[C@@H](CC[C@H]4C[C@H](O)CC[C@@H]43)[C@@H]1CC[C@@H]2C#N`: in the experiment filed under Rattus norvegicus [1], the Response was determined as 372%. Further, the Gated current in the experiment listed under Rattus norvegicus [2] turned out to be 15%; in the experiment listed under Rattus norvegicus [3] it was 38%.

`CC1(C)C2CC[C@@]3(C)C(CC[C@H]3C#N)C2CC[C@H]1CCO` (some centres not stated): the Gated current result in the experiment listed under Rattus norvegicus [4] was “inactive”. Also, the Response result in the experiment filed under Rattus norvegicus [5] was “inactive”.

As for `CC(=O)[C@H]1CCC2C3CC[C@@H](CCO)CC3CC[C@@]21C` (some centres not stated), it took 200 nM to reach a half-maximal effect in the experiment listed under Rattus norvegicus [7] (EC50).

In the case of `CC1(C)C2CC[C@@]3(C)C(CC[C@@H]3C#N)C2CC[C@H]1CCO` (some centres not stated), the Response in the experiment listed under Rattus norvegicus [1] was 220%. In the experiment listed under Rattus norvegicus [4], the Gated current entry is “inactive”.

Turning to `C[C@]12CC[C@H]3[C@@H](CC[C@H]4C[C@H](O)CC[C@@H]43)[C@@H]1CC[C@H]2C#N`, the Gated current entry in the experiment filed under Rattus norvegicus [4] was “inactive”. In addition, the Response result in the experiment filed under Rattus norvegicus [5] was “inactive”.

Take `C[C@]12CCC3C[C@H](CCO)CCC3C1CC[C@H]2C#N` (some centres not stated): in the experiment listed under Rattus norvegicus [4], the Gated current result was “inactive”. The Response entry in the experiment filed under Rattus norvegicus [5] is “inactive”.

For the molecule `C[C@H]1C2CC[C@@]3(C)C(CC[C@@H]3C#N)C2CC[C@H]1CCO` (some centres not stated), the Response in the experiment filed under Rattus norvegicus [1] turned out to be 382%. Besides, the Gated current entry in the experiment listed under Rattus norvegicus [8] is “inactive”. The Gated current in the experiment listed under Rattus norvegicus [3] turned out to be 26%.

The values are drawn from ChEMBL document CHEMBL1127035, “Neurosteroid analogues: structure-activity studies of benz[e]indene modulators of GABAA receptor function. 1. The effect of 6-methyl substitution on the electrophysiological activity of 7-substituted benz[e]indene-3-carbonitriles” (J Med Chem, 1993).
